Measurements: ChEMBL document CHEMBL1124947, “Cationic antiprotozoal drugs. Trypanocidal activity of 2-(4'-formylphenyl)imidazo[1,2-a]pyridinium guanylhydrazones and related derivatives of quaternary heteroaromatic compounds” (J Med Chem, 1990)

Legend:
Type in all cases: functional
Mus musculus [1] = experiment: Trypanocidal Activity at I.C.E. value 0.94 when administered subcutaneously.
How it was run: (§1)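 Mice, in groups of five per dose, were given a standard inoculum of blood-stage T. rhodesiense that is lethal to all untreated controls, then dosed subcutaneously. Usually 11 dose levels were used (2^n × 0.42 mg/kg).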

Mus musculus [2] = experiment: Trypanocidal Activity at I.C.E. value 0.63 when administered perorally.
Mus musculus [3] = experiment: Trypanocidal Activity at I.C.E. value 0.57 when administered subcutaneously.; how it was run: as §1
Mus musculus [4] = experiment: Trypanocidal Activity at I.C.E. value 0.56 when administered perorally.
[5] = tested on: Trypanosoma brucei rhodesiense; experiment: In Vitro measurement of inhibition of Leucine uptake in cell culture of Trypanosoma rhodesiense.; conditions: read-out: ID50 (the source's name)
How it was run: (§2)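 Trypanosomes harvested from infected rats, cultured 3 h with several concentrations of drug, usually 0.1–100 µg/mL. Radiolabeled L-leucine uptake measured. ID50 is the concentration in µg/mL giving 50% inhibition of incorporation.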

[6] = tested on: Trypanosoma brucei rhodesiense; experiment: In Vitro measurement of inhibition of thymidine uptake in cell culture of Trypanosoma rhodesiense.; conditions: read-out: ID50 (the source's name)
How it was run: (§3)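 Parasites harvested from infected rats and incubated 3 h across a drug concentration series, usually 0.1–100 µg/mL. Incorporation of radiolabeled thymidine measured. ID50 is the concentration (µg/mL) producing 50% inhibition.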

Mus musculus [7] = experiment: Trypanocidal Activity at I.C.E. value 0.42 when administered perorally.
Mus musculus [8] = experiment: Trypanocidal Activity at I.C.E. value 0.45 when administered subcutaneously.
How it was run: (§4)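 Blood-stage T. rhodesiense infection came from a standard inoculum lethal to all untreated mice. Drug was given by subcutaneous injection to groups of five mice. Survival beyond 30 days counted as cure. […] Sub-curative doses scored 0, and data were normalized at each dose.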

[9] = tested on: Trypanosoma brucei rhodesiense; experiment: In Vitro measurement of inhibition of thymidine uptake in cell culture of Trypanosoma rhodesiense; conditions: read-out: ID50 (the source's name); how it was run: as §3
[10] = tested on: Trypanosoma brucei rhodesiense; experiment: In Vitro measurement of inhibition of leucine uptake in cell culture of Trypanosoma rhodesiense; conditions: read-out: ID50 (the source's name); how it was run: as §2
Mus musculus [11] = experiment: Trypanocidal Activity at I.C.E. value 0.80 when administered subcutaneously.; how it was run: as §1
Mus musculus [12] = experiment: Trypanocidal Activity at I.C.E. value 0.66 when administered subcutaneously.; how it was run: as §1
Mus musculus [13] = experiment: Trypanocidal Activity at I.C.E. value 0.15 when administered perorally.
Mus musculus [14] = experiment: Trypanocidal Activity at I.C.E. value 0.30 when administered subcutaneously.; how it was run: as §4
Mus musculus [15] = experiment: Trypanocidal Activity at I.C.E. value 0.55 when administered subcutaneously.; how it was run: as §1
Mus musculus [16] = experiment: Trypanocidal Activity at I.C.E. value 0.61 when administered subcutaneously.; how it was run: as §1
Mus musculus [17] = experiment: Trypanocidal Activity at I.C.E. value 0.35 when administered subcutaneously.; how it was run: as §4
[18] = tested on: Trypanosoma brucei rhodesiense; experiment: In Vitro measurement of inhibition of leucine uptake in cell culture of Trypanosoma rhodesiense.; conditions: read-out: ID50 (the source's name); how it was run: as §2
Mus musculus [19] = experiment: Trypanocidal Activity at I.C.E. value 0.59 when administered subcutaneously.; how it was run: as §1
Mus musculus [20] = experiment: Trypanocidal Activity at I.C.E. value 0.23 when administered perorally.
Mus musculus [21] = experiment: Trypanocidal Activity at I.C.E. value 0.31 when administered perorally.
Mus musculus [22] = experiment: Trypanocidal Activity at I.C.E. value 0.39 when administered subcutaneously.; how it was run: as §4
Mus musculus [23] = experiment: Trypanocidal Activity at I.C.E. value 0.50 when administered perorally.
Mus musculus [24] = experiment: Trypanocidal Activity at I.C.E. value 0.68 when administered subcutaneously.; how it was run: as §1
Mus musculus [25] = experiment: Trypanocidal Activity at I.C.E. value 0.53 when administered perorally.
Mus musculus [26] = experiment: Trypanocidal Activity at I.C.E. value 0.58 when administered subcutaneously.; how it was run: as §1
Mus musculus [27] = experiment: Trypanocidal Activity at I.C.E. value 0.51 when administered perorally.
Mus musculus [28] = experiment: Trypanocidal Activity at I.C.E. value 0.20 when administered perorally.
Mus musculus [29] = experiment: Trypanocidal Activity at I.C.E. value 0.79 when administered subcutaneously.; how it was run: as §1
Mus musculus [30] = experiment: Trypanocidal Activity at I.C.E. value >0.5 when administered perorally.
Mus musculus [31] = experiment: Trypanocidal Activity at I.C.E. value 0.65 when administered perorally.
Mus musculus [32] = experiment: Trypanocidal Activity at I.C.E. value 0.48 when administered subcutaneously.; how it was run: as §4
Mus musculus [33] = experiment: Trypanocidal Activity at I.C.E. value 0.52 when administered perorally.
Mus musculus [34] = experiment: Trypanocidal Activity at I.C.E. value 0.86 when administered subcutaneously.; how it was run: as §1
Mus musculus [35] = experiment: Trypanocidal Activity at I.C.E. value 0.67 when administered subcutaneously.; how it was run: as §1
Mus musculus [36] = experiment: Trypanocidal Activity at I.C.E. value 0.7 when administered subcutaneously.; how it was run: as §1
Mus musculus [37] = experiment: Trypanocidal Activity at I.C.E. value 0.76 when administered subcutaneously.; how it was run: as §1
Mus musculus [38] = experiment: Trypanocidal Activity at I.C.E. value 0.62 when administered subcutaneously.; how it was run: as §1
Mus musculus [39] = experiment: Trypanocidal Activity at I.C.E. value 0.28 when administered perorally.
Mus musculus [40] = experiment: Trypanocidal Activity at I.C.E. value 0.83 when administered subcutaneously.; how it was run: as §1
Mus musculus [41] = experiment: Trypanocidal Activity at I.C.E. value 0.34 when administered subcutaneously.; how it was run: as §4
Mus musculus [42] = experiment: Trypanocidal Activity at I.C.E. value 0.28 when administered subcutaneously.; how it was run: as §4
Mus musculus [43] = experiment: Trypanocidal Activity at I.C.E. value 0.65 when administered subcutaneously.; how it was run: as §1
[44] = tested on: Trypanosoma brucei rhodesiense; experiment: In Vitro Trypanosomal activity in rats was measured uptake of radiolabeled Leucine; conditions: read-out: ID50 (the source's name); how it was run: as §2
[45] = tested on: Trypanosoma brucei rhodesiense; experiment: In Vitro Trypanosomal activity in rats was measured uptake of radiolabeled Thymidine; conditions: read-out: ID50 (the source's name); how it was run: as §3
Mus musculus [46] = experiment: Trypanocidal Activity at I.C.E. value >0.15 when administered subcutaneously.; how it was run: as §1

Compound: C[n+]1c(-c2ccc(/C=C/C=N/NC(=N)N)cc2)cn2ccccc21.Cc1ccc(S(=O)(=O)O)cc1.Cc1ccc(S(=O)(=O)[O-])cc1
- CD50 (Mus musculus [1]): 0.06 mg/kg
- CD50 (Mus musculus [2]): 6.6 mg/kg

Compound: Br.C[n+]1c(-c2ccc(/C=N/NC3=NCCN3)cc2)cn2ccccc21.[Br-]
- CD50 (Mus musculus [3]): 0.8 mg/kg
- CD50 (Mus musculus [4]): 13 mg/kg
- IC50 [5]: 0.9 µg/mL
- IC50 [6]: 0.8 µg/mL

Compound: C[n+]1cccc(COc2ccc(/C=N/NC(=N)N)cc2)c1.Cc1ccc(S(=O)(=O)O)cc1.Cc1ccc(S(=O)(=O)[O-])cc1
- CD50 (Mus musculus [7]): 26 mg/kg
- CD50 (Mus musculus [8]): 0.8 mg/kg
- IC50 [9]: 1.8 µg/mL
- IC50 [10]: > 10 µg/mL

Compound: Br.CC/N=C(\NCC)N/N=C/c1ccc(/C=C/c2cn3ccccc3[n+]2C)cc1.[Br-]
- CD50 (Mus musculus [11]): 0.4 mg/kg

Compound: Br.CCNC(=N)N/N=C/c1ccc(/C=C/c2cn3ccccc3[n+]2C)cc1.[Br-]
- CD50 (Mus musculus [12]): 0.1 mg/kg

Compound: Br.CC/N=C(\NCC)N/N=C/c1ccc(C[n+]2cn(C)c3ccccc32)cc1.[Br-]
- CD50 (Mus musculus [13]): 424 mg/kg
- CD50 (Mus musculus [14]): 13 mg/kg

Compound: Cc1ccc(S(=O)(=O)O)cc1.Cc1ccc(S(=O)(=O)[O-])cc1.Cc1ccn2cc(-c3ccc(/C=N/NC(=N)N)cc3)[n+](C)c2c1
- CD50 (Mus musculus [15]): 1.6 mg/kg
- IC50 [6]: 1 µg/mL

Compound: CCNC(=N)N/N=C/c1ccc(/C=C/c2n(C)cc[n+]2C)cc1.Cc1ccc(S(=O)(=O)O)cc1.Cc1ccc(S(=O)(=O)[O-])cc1
- CD50 (Mus musculus [16]): 0.11 mg/kg

Compound: Br.CCN(CC)C(=N)N/N=C/c1ccc(-c2cn3ccccc3[n+]2C)cc1.[Br-]
- CD50 (Mus musculus [17]): 0.2 mg/kg
- IC50 [18]: 1 µg/mL
- IC50 [6]: 1.1 µg/mL

Compound: Br.Cn1c[n+](Cc2ccc(/C=N/NC3=NCCCN3)cc2)c2ccccc21.[Br-]
- CD50 (Mus musculus [19]): 1.6 mg/kg
- CD50 (Mus musculus [20]): 106 mg/kg

Compound: Br.CCCSc1ccc2n(c1)cc(-c1ccc(/C=N/NC(=N)N3CCCC3)cc1)[n+]2C.[Br-]
- CD50 (Mus musculus [1]): 0.1 mg/kg
- CD50 (Mus musculus [21]): 53 mg/kg

Compound: C[n+]1c(-c2ccc(/C=N/NC(=N)N)cc2)cn2cc(Cl)ccc21.Cc1ccc(S(=O)(=O)O)cc1.Cc1ccc(S(=O)(=O)[O-])cc1
- CD50 (Mus musculus [22]): 1.6 mg/kg
- CD50 (Mus musculus [23]): 13 mg/kg

Compound: Br.Cn1c(COc2ccc(/C=N/NC3=NCCN3)cc2)[n+](C)c2ccccc21.[Br-]
- CD50 (Mus musculus [24]): 0.2 mg/kg
- CD50 (Mus musculus [25]): 13 mg/kg

Compound: Br.C[n+]1c(-c2ccc(/C=C/C=N/NC3=NCCCN3)cc2)cn2ccccc21.[Br-]
- CD50 (Mus musculus [26]): 0.06 mg/kg
- CD50 (Mus musculus [27]): 13 mg/kg

Compound: C[n+]1c(-c2ccc(/C=N/NC(=N)N3CCSC3)cc2)cn2ccccc21.Cc1ccc(S(=O)(=O)O)cc1.Cc1ccc(S(=O)(=O)[O-])cc1
- CD50 (Mus musculus [28]): 212 mg/kg
- CD50 (Mus musculus [14]): 13 mg/kg

Compound: Br.C[n+]1c(/C=C/c2ccc(/C=N/NC3=NCCN3)cc2)cn2ccccc21.[Br-]
- CD50 (Mus musculus [29]): 0.2 mg/kg
- CD50 (Mus musculus [30]): 13 mg/kg

Compound: CN(C)C(=N)N/N=C/c1ccc(-c2cn3ccccc3[n+]2C)cc1.I.[I-]
- CD50 (Mus musculus [31]): 6.6 mg/kg
- CD50 (Mus musculus [32]): 0.2 mg/kg

Compound: Br.Cc1cccc2n1cc(/C=C/c1ccc(/C=N/NC3=NCCN3)cc1)[n+]2C.[Br-]
- CD50 (Mus musculus [33]): 26 mg/kg
- CD50 (Mus musculus [34]): 0.4 mg/kg

Compound: Br.Cc1cccc2n1cc(COc1ccc(/C=N/NC3=NCCCN3)cc1)[n+]2C.[Br-]
- CD50 (Mus musculus [35]): 0.4 mg/kg
- CD50 (Mus musculus [36]): 0.8 mg/kg

Compound: Br.CSC(=N)N/N=C/c1ccc(-c2cn3ccccc3[n+]2C)cc1.[Br-]
- CD50 (Mus musculus [15]): 6.6 mg/kg
- IC50 [9]: 3.8 µg/mL
- IC50 [10]: 5.8 µg/mL

Compound: Br.Cc1ccc2n(c1)cc(-c1ccc(/C=N/NC3=NCCCN3)cc1)[n+]2C.[Br-]
- CD50 (Mus musculus [37]): 0.2 mg/kg

Compound: Cc1ccc(S(=O)(=O)[O-])cc1.Cc1cccc2n1cc(/C=C/c1ccc(/C=N/NC(=O)c3ccc(N)cc3)cc1)[n+]2C
- CD50 (Mus musculus [38]): 6.6 mg/kg

Compound: CCCCSc1ccc2n(c1)cc(-c1ccc(/C=N/NC(=N)N)cc1)[n+]2C.Cc1ccc(S(=O)(=O)O)cc1.Cc1ccc(S(=O)(=O)[O-])cc1
- CD50 (Mus musculus [39]): 106 mg/kg
- CD50 (Mus musculus [40]): 0.4 mg/kg

Compound: Br.C[n+]1c(-c2ccc(/C=C/C=N/NC(=N)N3CCCC3)cc2)cn2ccccc21.[Br-]
- CD50 (Mus musculus [21]): 53 mg/kg
- CD50 (Mus musculus [41]): 0.8 mg/kg

Compound: Br.CC/N=C(\NCC)N/N=C/c1ccc(-c2cn3cc(C)ccc3[n+]2C)cc1.[Br-]
- CD50 (Mus musculus [12]): 1.6 mg/kg

Compound: Cc1ccc2n(c1)cc(-c1ccc(/C=N/Nc3nccs3)cc1)[n+]2C.[Br-]
- CD50 (Mus musculus [42]): 106 mg/kg

Compound: C[n+]1c(-c2ccc(/C=N/Nc3nc[nH]n3)cc2)cn2ccccc21.[Br-]
- CD50 (Mus musculus [43]): 0.8 mg/kg
- IC50 [44]: > 10 µg/mL
- IC50 [45]: 0.5 µg/mL

Compound: C[n+]1c(-c2ccc(/C=N/NC(=N)N[N+](=O)[O-])cc2)cn2ccccc21.[Br-]
- CD50 (Mus musculus [46]): <26 mg/kg
